Results taken from ChEMBL document CHEMBL1142273, “SAR studies of capsazepinoid bronchodilators 3: The thiourea part (coupling region) and the 2-(4-chlorophenyl)ethyl moiety (C-region)” (Bioorg Med Chem, 2008).

Key:
[1] = organism: Homo sapiens; assay: Bronchorelaxing effect in leukotriene D4-contracted human lung small airways model assessed as remaining contraction at 10 uM relative to control; format: functional
How it was run: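 Human small airways (0.5–1.5 mm diameter) from lobectomy tissue, stretched to 1.2 mN and accepted when two control LTD4 contractions differed by under 10%. Test substance at 10 µM was present for one whole cycle: 1 h LTD4-free PSS, then 30 min with 10 nM LTD4. The contraction was compared with the preceding one and given as % remaining, mean ± SEM. Paired preparations per chamber were averaged.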

[2] = organism: Homo sapiens; assay: Bronchorelaxing effect in leukotriene D4-contracted small human lung small airways model assessed as remaining contraction at 1 uM after 3 hrs relative to control
[3] = organism: Homo sapiens; assay: Bronchorelaxing effect in leukotriene D4-contracted small human lung small airways model assessed as remaining contraction at 1 uM after 4.5 hrs relative to control
[4] = organism: Homo sapiens; assay: Bronchorelaxing effect in leukotriene D4-contracted small human lung small airways model assessed as remaining contraction at 1 uM after 1.5 hrs relative to control
[5] = organism: Homo sapiens; assay: Bronchorelaxing effect in leukotriene D4-contracted small human lung small airways model assessed as remaining contraction at 1 uM after 6 hrs relative to control

Compound `O=C(NCCc1ccc(Cl)cc1)N1CCCc2cc(O)c(O)cc2C1` has an Activity [1] of 73%.

`Oc1c(O)c(Cl)c2c(c1Cl)CCN(C(=S)NCCc1ccc(F)cc1)C2` showed an Activity [1] of 6%.

Work on `O=C(NCCc1ccc(Cl)cc1)N1CCc2cc(O)c(O)cc2C1` yielded an Activity [1] of 69%.

Compound `O=C(CCCc1ccc(Cl)cc1)N1CCc2c(Cl)c(O)c(O)c(Cl)c2C1` has an Activity [2] of 65%, an Activity [3] of 55% and an Activity [1] of 16%. For the same compound, the Activity [4] was 80% and the Activity [5] was 45%.

In the case of `CCCCCCCCNC(=S)N1CCCc2cc(O)c(O)cc2C1`, the Activity [1] is reported as 69%.

`O=C(CCCc1ccc(Cl)cc1)N1CCc2cc(O)c(O)cc2C1` showed an Activity [1] of 47%.

In the case of `CC(C)(C)c1ccc(CCNC(=S)N2CCc3c(Cl)c(O)c(O)c(Cl)c3C2)cc1`, the Activity [1] is reported as 69%.

Compound `Oc1c(O)c(Cl)c2c(c1Cl)CCN(C(=S)NCCc1cccnc1)C2` has an Activity [1] of 30%.

In the case of `Oc1cc2c(cc1O)CN(C(=S)NCCc1ccccc1)CCC2`, the Activity [1] is reported as 71%.

Compound `Oc1cc2c(cc1O)CN(C(=S)NCCc1ccc(F)cc1)CCC2` has an Activity [1] of 68%.

Compound `Oc1c(O)c(Cl)c2c(c1Cl)CCN(C(=S)NCCc1ccncc1)C2` has an Activity [1] of 33%.

`Oc1c(O)c(Cl)c2c(c1Cl)CCN(C(=S)NCCc1cccc(Cl)c1)C2` gave an Activity [1] of 27%.

Compound `Oc1ccc(CCNC(=S)N2CCc3c(Cl)c(O)c(O)c(Cl)c3C2)cc1` has an Activity [1] of 22%.

`Oc1cc2c(cc1O)CN(C(=S)NCCc1ccc(Br)cc1)CCC2` showed an Activity [1] of 67%.

With `Oc1c(O)c(Cl)c2c(c1Cl)CCN(C(=S)NCCc1ccccc1Cl)C2` the Activity [1] was 10%.

Compound `Oc1c(O)c(Cl)c2c(c1Cl)CCN(C(=S)NCCc1ccccn1)C2` has an Activity [1] of 26%.

For `Oc1c(O)c(Cl)c2c(c1Cl)CCN(C(=S)NCc1ccccc1)C2`, the Activity [1] was 10%.

`Oc1cc2c(cc1O)CN(C(=S)NCc1ccc(Cl)cc1)CCC2` showed an Activity [1] of 70%.

`CC(C)(C)c1ccc(CCNC(=S)N2CCCc3cc(O)c(O)cc3C2)cc1` gave an Activity [1] of 80%.

Compound `Oc1cc2c(cc1O)CN(C(=S)NCCc1cccc(Cl)c1)CCC2` has an Activity [1] of 76%.

Work on `CCCCCCCCNC(=S)N1CCc2c(Cl)c(O)c(O)c(Cl)c2C1` yielded an Activity [1] of 69%.

`O=C(NCCc1ccc(Cl)cc1)C1CCc2cc(O)ccc2C1` (centres undefined) gave an Activity [1] of 78%.

Compound `Oc1c(O)c(Cl)c2c(c1Cl)CCN(C(=S)NCc1ccc(Cl)cc1)C2` has an Activity [1] of 19%.

Work on `Oc1c(O)c(Cl)c2c(c1Cl)CCN(C(=S)NCCc1ccc(Cl)cc1)C2` yielded an Activity [2] of 57%, an Activity [3] of 44% and an Activity [1] of 14%. The Activity [4] was 79% and the Activity [5] was 32%.

For `Oc1cc2c(cc1O)CN(C(=S)NCCc1ccccc1Cl)CCC2`, the Activity [1] was 56%.

`Oc1c(O)c(Cl)c2c(c1Cl)CCN(C(=S)NCCc1ccc(Br)cc1)C2` was tested, and the Activity [1] was 17%.

Work on `O=C(NCCc1ccc(Cl)cc1)N1CCc2c(Cl)c(O)c(O)c(Cl)c2C1` yielded an Activity [2] of 81%, an Activity [3] of 78% and an Activity [1] of 16%. It also gave an Activity [4] of 91% and an Activity [5] of 71%.

`Oc1c(O)c(Cl)c2c(c1Cl)CCN(C(=S)NCCCc1ccccc1)C2` showed an Activity [1] of 11%.

`O=C(CCCc1ccc(Cl)cc1)N1CCCc2cc(O)c(O)cc2C1` was tested, and the Activity [1] was 54%.

`O=C(NCCc1ccc(Cl)cc1)c1ccc2cc(O)ccc2c1` gave an Activity [1] of 90%.

For `Oc1c(O)c(Cl)c2c(c1Cl)CCN(C(=S)NCCc1ccccc1)C2`, the Activity [1] was 8%.

Compound `Oc1cc2c(cc1O)CN(C(=S)NCCCc1ccccc1)CCC2` has an Activity [1] of 84%.
